ChEMBL document CHEMBL3286111, “Tryptophan hydroxylase 1 (Tph-1)-targeted bone anabolic agents for osteoporosis” (J Med Chem, 2014)
The source made the active and inactive calls. The calls are words filed in the database; no cut-off is given here.

Columns and labels:
[1] = molecular target: T1, Tryptophan 5-hydroxylase 1 (Rattus norvegicus, UniProt P09810)
T1 sequence (P09810 whole entry): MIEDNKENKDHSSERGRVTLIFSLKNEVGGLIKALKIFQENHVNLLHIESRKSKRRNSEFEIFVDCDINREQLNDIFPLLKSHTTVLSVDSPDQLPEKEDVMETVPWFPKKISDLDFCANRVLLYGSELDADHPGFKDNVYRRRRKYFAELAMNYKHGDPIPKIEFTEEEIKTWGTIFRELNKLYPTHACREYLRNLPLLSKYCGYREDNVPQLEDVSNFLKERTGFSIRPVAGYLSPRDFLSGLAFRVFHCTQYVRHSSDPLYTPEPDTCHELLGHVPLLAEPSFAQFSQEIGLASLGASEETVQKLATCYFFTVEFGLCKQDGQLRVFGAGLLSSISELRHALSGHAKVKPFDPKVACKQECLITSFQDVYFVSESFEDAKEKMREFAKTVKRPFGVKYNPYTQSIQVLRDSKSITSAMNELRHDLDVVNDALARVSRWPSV

[2] = Cytotoxicity against rat RBL2H3 cells by MTT assay; assay type: cell-based; design: concentration or dose not given beside the values; conditions: rbl-2h3
Summary of the method: (§1)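 RBL2H3 cells (α-MEM) or PC12 cells (D-MEM), both with 10% FBS, treated at a single dose in 0.1% DMSO; 0.1% DMSO control; 37 °C, 5% CO2. MTT (5 mg/mL) added 4 h before the end, then SDS/DMF lysis buffer (pH 7.2) for 6 h; absorbance read at 570 nm. Cytotoxicity % calculated from background-corrected OD versus control.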

[3] = Cytotoxicity against rat PC12 cells by MTT assay; assay type: cell-based; conditions: pc-12
Summary of the method: as §1

Rattus norvegicus [4] = test: Antiosteoporotic activity in ovariectomized po dosed rat assessed as decrease in serum serotonin level administered for 30 days by HPLC analysis; assay type: functional, organism-based
Summary of the method: (§2)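 Female rats, 12 weeks old (220 g), bilateral ovariectomy under ip pentobarbital; from 3 days after surgery, 9a given orally once daily at 1, 10 or 20 mg/kg in 5% ethanol/95% water for 30 days, n = 8. Serum (HClO4-deproteinized) or brain homogenate (HClO4 plus NaH2PO4/acetonitrile) run on RP-C18 HPLC with fluorescence detection (ex 290/em 330 nm).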

Rattus norvegicus [5] = test: Effect on brain serotonin level in ovariectomized rat at 1 to 20 mg/kg/day, po for 30 days by RP-HPLC analysis; assay type: functional, organism-based
Summary of the method: as §2

Rattus norvegicus [6] = test: Antiosteoporotic activity in ovariectomized rat assessed as decrease in gut serotonin level at 10 mg/kg, po qd for 7 days by HPLC analysis relative to control; assay type: functional; design: scale not given: the % may be the effect or the level left
Summary of the method: (§3)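 Female rats, 12 weeks old (220 g), underwent bilateral ovariectomy under ip pentobarbital; sham controls included; n = 5 per group. Oral dosing in vehicle of 5% ethanol/95% water began 3 days post-surgery, once daily for 7 days. Small intestine (jejunum, ileum) was homogenised in 5% HClO4 and mobile phase. Serotonin was read by C18 HPLC with fluorescence detection (ex 290/em 330 nm).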

Rattus norvegicus [7] = test: Antiosteoporotic activity in ovariectomized rat assessed as decrease in gut serotonin level at 20 mg/kg, po qd for 7 days by HPLC analysis relative to control; assay type: functional; design: scale not given: the % may be the effect or the level left
Summary of the method: as §3

Brain = test: Drug uptake in ovariectomized rat brain at 10 to 20 mg/kg, po qd for 7 days by LC-MS analysis; assay type: ADME, organism-based; design: dose 10-20 mg/kg, route oral; conditions: in vivo, 168 h
Summary of the method: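 OVX rats given oral 9a at 10 or 20 mg/kg once daily for 7 days, starting 3 days after surgery, n = 5. Brain homogenate (about 2.0 g) extracted with 5% HClO4 and ethyl acetate, centrifuged; the organic layer was dried and analysed by LC-MS/MS (limit of detection 12.4 pg).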

Rattus norvegicus [8] = test: Antiosteoporotic activity in ovariectomized rat assessed as increase in trabecular bone volume fraction at 1 mg/kg/day, po for 30 days by microcomputed tomographic analysis; assay type: functional, organism-based; conditions: Trabecula
Summary of the method: (§4)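 Ovariectomized 12-week-old female rats dosed orally once daily with 9a (1, 10, 20 mg/kg/day, 5% ethanol vehicle) for 30 days, beginning 3 days after surgery, n = 8 per group. Lumbar vertebrae were collected after CO2 euthanasia and scanned by micro-CT for BV/TV, Tb.Th, Tb.N, Tb.Sp and BMD.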

Rattus norvegicus [9] = test: Antiosteoporotic activity in ovariectomized rat assessed as increase in trabecular thickness at 1 mg/kg/day, po for 30 days by microcomputed tomographic analysis; assay type: functional, organism-based; conditions: Trabecula
Summary of the method: as §4

Rattus norvegicus [10] = test: Antiosteoporotic activity in ovariectomized rat assessed as increase in trabecular number at 1 mg/kg/day, po for 30 days by microcomputed tomographic analysis; assay type: functional, organism-based; conditions: Trabecula
Summary of the method: as §4

Rattus norvegicus [11] = test: Antiosteoporotic activity in ovariectomized rat assessed as increase in bone mineral density at 1 mg/kg/day, po for 30 days by microcomputed tomographic analysis; assay type: functional, organism-based
Summary of the method: as §4

Rattus norvegicus [12] = test: Antiosteoporotic activity in ovariectomized rat assessed as decrease in trabecular separation at 1 mg/kg/day, po for 30 days by microcomputed tomographic analysis; assay type: functional, organism-based; conditions: Trabecula
Summary of the method: as §4

Rattus norvegicus [13] = test: Antiosteoporotic activity in ovariectomized rat assessed as increase in bone mineral density at 10 to 20 mg/kg/day, po for 30 days by microcomputed tomographic analysis relative to control; assay type: functional
Summary of the method: (§5)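 Female rats, 12 weeks old, underwent bilateral ovariectomy; sham, OVX-vehicle and ip PTH 20 μg/kg/day groups were included; n = 8. Oral dosing at 1, 10 and 20 mg/kg/day in 5% ethanol/95% water began 3 days post-surgery, once daily for 30 days. Lumbar vertebrae were scanned by μCT for BV/TV, Tb.Th, Tb.N, Tb.Sp and BMD.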

Rattus norvegicus [14] = test: Antiosteoporotic activity in ovariectomized rat assessed as increase in trabecular bone volume fraction at 10 to 20 mg/kg/day, po for 30 days by microcomputed tomographic analysis relative to control; assay type: functional, Trabecula
Summary of the method: as §5

Rattus norvegicus [15] = test: Antiosteoporotic activity in ovariectomized rat assessed as increase in trabecular number at 10 to 20 mg/kg/day, po for 30 days by microcomputed tomographic analysis relative to control; assay type: functional, Trabecula
Summary of the method: as §5

Rattus norvegicus [16] = test: Antiosteoporotic activity in ovariectomized rat assessed as increase in trabecular thickness at 10 to 20 mg/kg/day, po for 30 days by microcomputed tomographic analysis relative to control; assay type: functional, Trabecula
Summary of the method: as §5

Rattus norvegicus [17] = test: Antiosteoporotic activity in ovariectomized rat assessed as decrease in trabecular separation at 10 to 20 mg/kg/day, po for 30 days by microcomputed tomographic analysis relative to control; assay type: functional, Trabecula; design: scale not given: the % may be the effect or the level left
Summary of the method: as §5

Rattus norvegicus [18] = test: Antiosteoporotic activity in ovariectomized po dosed rat assessed as increase in serum P1NP level administered for 30 days by ELISA; assay type: functional, organism-based
Summary of the method: (§6)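 OVX female rats (12 weeks old), oral 9a at 1, 10 or 20 mg/kg per day in 5% ethanol vehicle, starting 3 days post-surgery, for 30 days, n = 8. Serum was taken at the end, centrifuged and stored at −20 °C. P1NP or CTX-1 was measured by ELISA kit and reported as means ± SD.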

Rattus norvegicus [19] = test: Antiosteoporotic activity in ovariectomized rat assessed as decrease in serum CTX-1 level at 10 to 20 mg/kg/day, po for 30 days by ELISA; assay type: functional, organism-based
Summary of the method: as §6

Rattus norvegicus [20] = test: Effect on endometrial luminal epithelium with undeveloped endometrial gland in ovariectomized rat at 10 to 20 mg/kg/day, po for 30 days by hematoxylin-eosin staining-based light microscopic analysis; assay type: ADME, organism-based; design: route oral; conditions: in vivo, 720 h
Summary of the method: (§7)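 OVX rats dosed orally with 9a (1, 10, 20 mg/kg/day) for 30 days from 3 days post-surgery. Uteri and livers were collected at the end, then sectioned, stained and examined by light microscopy for endometrial luminal epithelium, glands and liver morphology/pathology.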

Rattus norvegicus [21] = test: Effect on liver morphology in ovariectomized rat at 10 to 20 mg/kg/day, po for 30 days by hematoxylin-eosin staining-based light microscopic analysis; assay type: ADME, organism-based; design: route oral; conditions: in vivo, 720 h
Summary of the method: as §7

Rattus norvegicus [22] = test: Effect on liver pathology in ovariectomized rat at 10 to 20 mg/kg/day, po for 30 days by hematoxylin-eosin staining-based light microscopic analysis; assay type: ADME, organism-based; design: route oral; conditions: in vivo, 720 h
Summary of the method: as §7

SMILES: Nc1nc(OC(c2ccc(-c3cccc(F)c3)cc2)C(F)(F)F)cc(-c2ccc(C[C@H](N)C(=O)O)cc2)n1 (some centres undefined)
- IC50 [1]: 400 nM

SMILES: CCOC(=O)CNC(=O)[C@]12CC[C@@H](C)[C@H](C)[C@H]1C1=CC[C@@H]3[C@@]4(C)Cc5nc6ccccc6nc5C(C)(C)[C@@H]4CC[C@@]3(C)[C@]1(C)CC2
- Activity [2]: 1%
- Activity [3]: Non-toxic
- Activity (Rattus norvegicus [4]): Dose-dependent effect
- Activity (Rattus norvegicus [5]): inactive
- Activity (Rattus norvegicus [6]): 34%
- Activity (Rattus norvegicus [7]): 36%
- Drug uptake (Brain): Not Active
- Activity (Rattus norvegicus [8]): inactive
- Activity (Rattus norvegicus [9]): inactive
- Activity (Rattus norvegicus [10]): inactive
- Activity (Rattus norvegicus [11]): inactive
- Activity (Rattus norvegicus [12]): inactive
- Activity (Rattus norvegicus [13]): 22.6%
- Activity (Rattus norvegicus [14]): 28%
- Activity (Rattus norvegicus [15]): 43.3%
- Activity (Rattus norvegicus [16]): 24%
- Activity (Rattus norvegicus [17]): -24.9%
- Activity (Rattus norvegicus [18]): Dose-dependent effect
- Activity (Rattus norvegicus [19]): inactive
- Activity (Rattus norvegicus [20]): Non-toxic
- Activity (Rattus norvegicus [21]): Non-toxic
- Activity (Rattus norvegicus [22]): Non-toxic

SMILES: CCOC(=O)CNC(=O)[C@]12CC[C@@H](C)[C@H](C)[C@H]1C1=CC[C@@H]3[C@@]4(C)Cc5c([nH]c6ccc(Br)cc56)C(C)(C)[C@@H]4CC[C@@]3(C)[C@]1(C)CC2
- Activity [2]: 1.7%

SMILES: CCOC(=O)CNC(=O)[C@]12CC[C@@H](C)[C@H](C)[C@H]1C1=CC[C@@H]3[C@@]4(C)C=C(C#N)C(=O)C(C)(C)[C@@H]4CC[C@@]3(C)[C@]1(C)CC2
- Activity [2]: 50.1%

SMILES: CCOC(=O)CNC(=O)[C@]12CC[C@@H](C)[C@H](C)[C@H]1C1=CC[C@@H]3[C@@]4(C)Cc5cncnc5C(C)(C)[C@@H]4CC[C@@]3(C)[C@]1(C)CC2
- Activity [2]: 1.9%

SMILES: C[C@H]1[C@H](C)CC[C@]2(C(=O)O)CC[C@]3(C)C(=CC[C@@H]4[C@@]5(C)C=C(C#N)C(=O)C(C)(C)[C@@H]5CC[C@]43C)[C@H]12
- Activity [2]: 4.3%

SMILES: COC(=O)C(Cc1ccccc1)NC(=O)[C@]12CC[C@@H](C)[C@H](C)[C@H]1C1=CC[C@@H]3[C@@]4(C)Cc5c([nH]c6ccc(Br)cc56)C(C)(C)[C@@H]4CC[C@@]3(C)[C@]1(C)CC2 (some centres undefined)
- Activity [2]: 16%

SMILES: COC(=O)C(Cc1ccccc1)NC(=O)[C@]12CC[C@@H](C)[C@H](C)[C@H]1C1=CC[C@@H]3[C@@]4(C)Cc5c([nH]c6ccc(Cl)cc56)C(C)(C)[C@@H]4CC[C@@]3(C)[C@]1(C)CC2 (some centres undefined)
- Activity [2]: 1.6%

SMILES: CCOC(=O)CNC(=O)[C@]12CC[C@@H](C)[C@H](C)[C@H]1C1=CC[C@@H]3[C@@]4(C)Cc5cnoc5C(C)(C)[C@@H]4CC[C@@]3(C)[C@]1(C)CC2
- Activity [2]: 11.1%

SMILES: CCOC(=O)CNC(=O)[C@]12CC[C@@H](C)[C@H](C)[C@H]1C1=CC[C@@H]3[C@@]4(C)Cc5nc6cc(Cl)c(Cl)cc6nc5C(C)(C)[C@@H]4CC[C@@]3(C)[C@]1(C)CC2
- Activity [2]: 2%

SMILES: COC(=O)C(Cc1ccccc1)NC(=O)[C@]12CC[C@@H](C)[C@H](C)[C@H]1C1=CC[C@@H]3[C@@]4(C)Cc5cnn(-c6ccc(F)cc6)c5C(C)(C)[C@@H]4CC[C@@]3(C)[C@]1(C)CC2 (some centres undefined)
- Activity [2]: 2%

SMILES: C[C@H]1[C@H](C)CC[C@]2(C(=O)O)CC[C@]3(C)C(=CC[C@@H]4[C@@]5(C)Cc6cn[nH]c6C(C)(C)[C@@H]5CC[C@]43C)[C@H]12
- Activity [2]: 0.1%

SMILES: COC(=O)C(CC(C)C)NC(=O)[C@]12CC[C@@H](C)[C@H](C)[C@H]1C1=CC[C@@H]3[C@@]4(C)Cc5cnn(-c6ccc(F)cc6)c5C(C)(C)[C@@H]4CC[C@@]3(C)[C@]1(C)CC2 (some centres undefined)
- Activity [2]: 1%
